Assay results published in ChEMBL document CHEMBL1255429, “Efflux pumps are involved in the defense of Gram-negative bacteria against the natural products isobavachalcone and diospyrone” (2010).
Converted amounts (≈) assume the structure as drawn.

How the values were obtained:
Format in all cases: functional
[1] = system: Escherichia coli; test: Antimicrobial activity against Escherichia coli ATCC 10536 after 18 hrs by rapid INT colorimetric assay; settings: ATCC 10536, 18 h
How it was run: (§1)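 Strains precultured overnight on Mueller-Hinton agar. Sample dissolved in DMSO-MHB, twofold serial dilutions in MHB, inoculum 1.5 × 10^6 CFU/ml; final DMSO below 2.5%. Incubated 37°C 18 h, then 0.2 mg/ml INT added, 30 min at 37°C. MIC = lowest concentration preventing yellow-to-pink change (complete growth inhibition). DMSO-only wells as negative control.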

[2] = system: Escherichia coli; test: Antimicrobial activity against Escherichia coli ATCC 10536 after 18 hrs by rapid INT colorimetric assay in presence of efflux pump inhibitor phenylalanine arginine beta-naphthylamide; settings: ATCC 10536, 18 h
How it was run: (§2)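 Broth microdilution MIC in Mueller-Hinton broth with PAßN at a final 20 μg/ml throughout. Twofold dilutions of sample from DMSO-MHB stock; inoculum 1.5 × 10^6 CFU/ml; 18 h at 37°C, final DMSO <2.5%. Growth read by INT (0.2 mg/ml, 30 min, 37°C). MIC taken as lowest concentration with no pink colour.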

[3] = system: Escherichia coli; test: Antimicrobial activity against Escherichia coli ATCC 8739 after 18 hrs by rapid INT colorimetric assay; settings: ATCC 8739, 18 h
How it was run: (§3)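 Strains precultured overnight on Mueller-Hinton agar. Samples dissolved in DMSO-MHB, serially diluted twofold in MHB, inoculum 1.5 × 10^6 CFU/ml in MHB added; 37°C, 18 h; final DMSO <2.5%. 0.2 mg/ml INT then added, 30 min at 37°C. MIC = lowest concentration preventing yellow-to-pink reduction, i.e. complete growth inhibition.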

[4] = system: Escherichia coli; test: Antimicrobial activity against Escherichia coli ATCC 8739 after 18 hrs by rapid INT colorimetric assay in presence of efflux pump inhibitor phenylalanine arginine; settings: ATCC 8739, 18 h; how it was run: as §2
[5] = system: Escherichia coli; test: Antimicrobial activity against Escherichia coli AG100 after 18 hrs by rapid INT colorimetric assay; settings: AG100, 18 h; how it was run: as §3
[6] = system: Escherichia coli; test: Antimicrobial activity against Escherichia coli AG100 after 18 hrs by rapid INT colorimetric assay in presence of efflux pump inhibitor phenylalanine arginine; settings: AG100, 18 h
[7] = system: Escherichia coli; test: Antimicrobial activity against Escherichia coli AG100A after 18 hrs by rapid INT colorimetric assay; how it was run: as §3
[8] = system: Escherichia coli; test: Antimicrobial activity against Escherichia coli AG100A after 18 hrs by rapid INT colorimetric assay in presence of efflux pump inhibitor phenylalanine arginine
[9] = system: Escherichia coli; test: Antimicrobial activity against tetracycline-resistant Escherichia coli AG100A after 18 hrs by rapid INT colorimetric assay; how it was run: as §3
[10] = system: Escherichia coli; test: Antimicrobial activity against tetracycline-resistant Escherichia coli AG100A after 18 hrs by rapid INT colorimetric assay in presence of efflux pump inhibitor phenylalanine arginine; how it was run: as §2
[11] = system: Escherichia coli; test: Antimicrobial activity against tetracycline-resistant Escherichia coli AG102 after 18 hrs by rapid INT colorimetric assay; settings: AG102, 18 h; how it was run: as §3
[12] = system: Escherichia coli; test: Antimicrobial activity against tetracycline-resistant Escherichia coli AG102 after 18 hrs by rapid INT colorimetric assay in presence of efflux pump inhibitor phenylalanine arginine; settings: AG102, 18 h; how it was run: as §2
[13] = system: Klebsiella aerogenes; test: Antimicrobial activity against Enterobacter aerogenes ATCC 13048 after 18 hrs by rapid INT colorimetric assay; settings: ATCC 13048, 18 h; how it was run: as §1
[14] = system: Klebsiella aerogenes; test: Antimicrobial activity against Enterobacter aerogenes ATCC 13048 after 18 hrs by rapid INT colorimetric assay in presence of efflux pump inhibitor phenylalanine arginine; settings: ATCC 13048, 18 h
[15] = system: Klebsiella aerogenes; test: Antimicrobial activity against Enterobacter aerogenes EA-CM64 after 18 hrs by rapid INT colorimetric assay; settings: EA-CM64, 18 h; how it was run: as §3
[16] = system: Klebsiella aerogenes; test: Antimicrobial activity against Enterobacter aerogenes EA-CM64 after 18 hrs by rapid INT colorimetric assay in presence of efflux pump inhibitor phenylalanine arginine; settings: EA-CM64, 18 h
[17] = system: Klebsiella aerogenes; test: Antimicrobial activity against Enterobacter aerogenes EA289 after 18 hrs by rapid INT colorimetric assay; settings: EA289, 18 h; how it was run: as §1
[18] = system: Klebsiella aerogenes; test: Antimicrobial activity against Enterobacter aerogenes EA289 after 18 hrs by rapid INT colorimetric assay in presence of efflux pump inhibitor phenylalanine arginine; settings: EA289, 18 h
[19] = system: Klebsiella aerogenes; test: Antimicrobial activity against Enterobacter aerogenes EA294 after 18 hrs by rapid INT colorimetric assay; settings: EA294, 18 h; how it was run: as §3
[20] = system: Klebsiella aerogenes; test: Antimicrobial activity against Enterobacter aerogenes EA294 after 18 hrs by rapid INT colorimetric assay in presence of efflux pump inhibitor phenylalanine arginine; settings: EA294, 18 h
[21] = system: Klebsiella aerogenes; test: Antimicrobial activity against Enterobacter aerogenes EA298 after 18 hrs by rapid INT colorimetric assay; settings: EA298, 18 h; how it was run: as §3
[22] = system: Klebsiella aerogenes; test: Antimicrobial activity against Enterobacter aerogenes EA298 after 18 hrs by rapid INT colorimetric assay in presence of efflux pump inhibitor phenylalanine arginine; settings: EA298, 18 h
[23] = system: Klebsiella aerogenes; test: Antimicrobial activity against Enterobacter aerogenes EA27 after 18 hrs by rapid INT colorimetric assay; settings: EA27, 18 h; how it was run: as §1
[24] = system: Klebsiella aerogenes; test: Antimicrobial activity against Enterobacter aerogenes EA27 after 18 hrs by rapid INT colorimetric assay in presence of efflux pump inhibitor phenylalanine arginine; settings: EA27, 18 h
[25] = system: Klebsiella aerogenes; test: Antimicrobial activity against Enterobacter aerogenes EA3 after 18 hrs by rapid INT colorimetric assay; settings: EA3, 18 h; how it was run: as §1
[26] = system: Klebsiella aerogenes; test: Antimicrobial activity against Enterobacter aerogenes EA3 after 18 hrs by rapid INT colorimetric assay in presence of efflux pump inhibitor phenylalanine arginine; settings: EA3, 18 h
[27] = system: Klebsiella aerogenes; test: Antimicrobial activity against Enterobacter aerogenes EA5 after 18 hrs by rapid INT colorimetric assay; settings: EA5, 18 h; how it was run: as §1
[28] = system: Klebsiella aerogenes; test: Antimicrobial activity against Enterobacter aerogenes EA5 after 18 hrs by rapid INT colorimetric assay in presence of efflux pump inhibitor phenylalanine arginine; settings: EA5, 18 h
[29] = system: Klebsiella pneumoniae; test: Antimicrobial activity against Klebsiella pneumoniae ATCC 11296 after 18 hrs by rapid INT colorimetric assay; settings: ATCC 11296, 18 h; how it was run: as §3
[30] = system: Klebsiella pneumoniae; test: Antimicrobial activity against Klebsiella pneumoniae ATCC 11296 after 18 hrs by rapid INT colorimetric assay in presence of efflux pump inhibitor phenylalanine arginine; settings: ATCC 11296, 18 h
[31] = system: Klebsiella pneumoniae; test: Antimicrobial activity against Klebsiella pneumoniae KP55 after 18 hrs by rapid INT colorimetric assay; settings: KP55, 18 h; how it was run: as §1
[32] = system: Klebsiella pneumoniae; test: Antimicrobial activity against Klebsiella pneumoniae KP55 after 18 hrs by rapid INT colorimetric assay in presence of efflux pump inhibitor phenylalanine arginine; settings: KP55, 18 h
[33] = system: Klebsiella pneumoniae; test: Antimicrobial activity against Klebsiella pneumoniae KP63 after 18 hrs by rapid INT colorimetric assay; settings: KP63, 18 h; how it was run: as §1
[34] = system: Klebsiella pneumoniae; test: Antimicrobial activity against Klebsiella pneumoniae KP63 after 18 hrs by rapid INT colorimetric assay in presence of efflux pump inhibitor phenylalanine arginine; settings: KP63, 18 h
[35] = system: Pseudomonas aeruginosa; test: Antimicrobial activity against Pseudomonas aeruginosa PAO1 after 18 hrs by rapid INT colorimetric assay; settings: PAO1, 18 h; how it was run: as §3
[36] = system: Pseudomonas aeruginosa; test: Antimicrobial activity against Pseudomonas aeruginosa PAO1 after 18 hrs by rapid INT colorimetric assay in presence of efflux pump inhibitor phenylalanine arginine; settings: PAO1, 18 h
[37] = system: Pseudomonas aeruginosa; test: Antimicrobial activity against Pseudomonas aeruginosa PA124 after 18 hrs by rapid INT colorimetric assay; settings: PA124, 18 h; how it was run: as §3
[38] = system: Pseudomonas aeruginosa; test: Antimicrobial activity against Pseudomonas aeruginosa PA124 after 18 hrs by rapid INT colorimetric assay in presence of efflux pump inhibitor phenylalanine arginine; settings: PA124, 18 h
[39] = system: Enterobacter cloacae; test: Antimicrobial activity against Enterobacter cloacae Ec07769 after 18 hrs by rapid INT colorimetric assay; settings: Ec07769, 18 h; how it was run: as §1
[40] = system: Enterobacter cloacae; test: Antimicrobial activity against Enterobacter cloacae Ec07769 after 18 hrs by rapid INT colorimetric assay in presence of efflux pump inhibitor phenylalanine arginine; settings: Ec07769, 18 h
[41] = system: Enterobacter cloacae; test: Antimicrobial activity against Enterobacter cloacae Ec1194 after 18 hrs by rapid INT colorimetric assay; settings: Ec1194, 18 h; how it was run: as §1
[42] = system: Enterobacter cloacae; test: Antimicrobial activity against Enterobacter cloacae Ec1194 after 18 hrs by rapid INT colorimetric assay in presence of efflux pump inhibitor phenylalanine arginine; settings: Ec1194, 18 h; how it was run: as §2

For `CCn1cc(C(=O)O)c(=O)c2cc(F)c(N3CCNCC3)cc21` [NORFLOXACIN], the MIC [1] was 0.06 µg/mL (≈ 0.188 µM), the MIC [2] was 0.03 µg/mL and the MIC [3] was 0.12 µg/mL (≈ 0.376 µM). The MIC [4] was 0.12 µg/mL, the MIC [5] was 0.12 µg/mL (≈ 0.376 µM) and the MIC [6] was 0.12 µg/mL. It also gave an MIC [7] of 0.03 µg/mL (≈ 0.0939 µM), an MIC [8] of 0.007 µg/mL and an MIC [9] of 1 µg/mL (≈ 3.13 µM). The MIC [10] was 0.25 µg/mL, the MIC [11] was 1 µg/mL (≈ 3.13 µM) and the MIC [12] was 0.25 µg/mL. The MIC [13] was 0.25 µg/mL (≈ 0.783 µM), the MIC [14] was 0.25 µg/mL and the MIC [15] was 4 µg/mL (≈ 12.5 µM). It also gave an MIC [16] of 2 µg/mL, an MIC [17] of 128 µg/mL (≈ 401 µM) and an MIC [18] of 128 µg/mL. The MIC [19] was 64 µg/mL (≈ 200 µM), the MIC [20] was 32 µg/mL and the MIC [21] was 8 µg/mL (≈ 25.1 µM). The MIC [22] was 8 µg/mL, the MIC [23] was 256 µg/mL (≈ 802 µM) and the MIC [24] was 128 µg/mL. For the same compound, the MIC [25] was 128 µg/mL (≈ 401 µM), the MIC [26] was 64 µg/mL and the MIC [27] was 256 µg/mL (≈ 802 µM). The MIC [28] was 128 µg/mL, the MIC [29] was 1 µg/mL (≈ 3.13 µM) and the MIC [30] was 0.5 µg/mL. For the same compound, the MIC [31] was 16 µg/mL (≈ 50.1 µM), the MIC [32] was 8 µg/mL and the MIC [33] was 16 µg/mL (≈ 50.1 µM). For the same compound, the MIC [34] was 4 µg/mL, the MIC [35] was 2 µg/mL (≈ 6.26 µM) and the MIC [36] was 1 µg/mL. The MIC [37] was 64 µg/mL (≈ 200 µM), the MIC [38] was 32 µg/mL and the MIC [39] was > 256 µg/mL. For the same compound, the MIC [40] was > 256 µg/mL, the MIC [41] was 32 µg/mL (≈ 100 µM) and the MIC [42] was 32 µg/mL.
